GASC1 inh: KDM4C (human) demethylase inhibition; Q9H3R0; GST-KDM4C 2-372, H3K9me3 peptide, LANCE TR-FRET; inhibition, % at 12.5 µM; 96,000 tested, 0.15% active; AID 720574;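 active means mean replicate inhibition above about 25%, with at least 55% of replicates also reaching it, limit read from the data, passing the limit was not always enough; inconclusive means only one of those two conditions met; inactive means neither condition met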
Target sequence (Q9H3R0 2-372 limits assumed): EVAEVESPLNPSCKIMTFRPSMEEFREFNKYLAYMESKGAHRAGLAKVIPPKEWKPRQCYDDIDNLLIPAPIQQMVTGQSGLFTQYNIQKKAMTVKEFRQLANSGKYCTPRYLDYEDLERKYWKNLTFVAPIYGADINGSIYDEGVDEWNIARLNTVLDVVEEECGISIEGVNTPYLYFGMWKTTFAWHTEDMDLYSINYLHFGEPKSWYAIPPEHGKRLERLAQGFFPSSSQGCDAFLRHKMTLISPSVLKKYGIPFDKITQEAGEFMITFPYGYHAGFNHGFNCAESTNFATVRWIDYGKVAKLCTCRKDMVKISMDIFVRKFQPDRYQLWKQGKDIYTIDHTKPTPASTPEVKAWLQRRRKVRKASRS
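System: N-terminal GST-fused human GASC-1 (KDM4C) fragment, residues 2-372 / Amount: 10 nM GST-KDM4C in enzyme reaction / Also added: H3K9me3 peptide with Fe(II)/2OG / Times: 30 min demethylation and 1 h detection at room temperature / Signal: LANCE TR-FRET / Read-out basis: Fall in 671/618 emission ratio as inhibition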
IDH1 mut inh: inhibitors of human IDH1 R132H; inhibition, % at 10 µM; 70,000 tested, 0.18% active; IDH1 R132H reductase, diaphorase/resazurin fluorescence, 60 min; AID 624101; in the data active means inhibition above about 34%; inconclusive means no clear call, values can overlap the other calls; inactive means below about 11%
Pf Dd2 inh: blocks growth of Plasmodium falciparum Dd2 parasites; 94,000 tested, 2.3% active; P. falciparum Dd2 growth, SYBR Green, 72 h; active compounds read low; activity change, % at 10 µM; AID 1159554; in the data active means activity change below about -80%; inconclusive means no clear call, values can overlap the other calls
T cruzi growth-1: inhibitors of T. cruzi proliferation; inhibition, % at 8.34 µM; 77,000 tested, 5.9% active; T. cruzi beta-gal in NIH3T3, GalScreen luminescence, 90 h;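 active means mean inhibition above about 93%, with at least 55% of replicates each passing it, limit read from the data, passing the limit was not always enough; inconclusive means only one of those two conditions holds; inactive means neither condition holds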
T cruzi growth-2: inhibitors of T. cruzi proliferation; shares compounds with T cruzi growth-1; 5,600 tested, 72% active; inhibition, % at 8.35 µM; T. cruzi beta-gal in NIH3T3, GalScreen luminescence, 90 h;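 active means mean replicate inhibition above about 95% and at least 55% of replicates individually reaching it, limit read from the data; inconclusive means only one of the two criteria is met; inactive means neither criterion is met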
T cruzi growth-3: blocks T. cruzi growth in NIH3T3 host cells; T. cruzi beta-gal in NIH3T3, GalScreen luminescence, 90 h; 5,600 tested, 21% active; inhibition, % at 2.09 µM; shares compounds with T cruzi growth-1;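 active means mean inhibition above about 95%, with at least 55% of replicates also reaching it, limit read from the data; inconclusive means meets just one of the two conditions; inactive means meets neither condition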
NIH3T3 tox: kills mouse NIH/3T3 fibroblasts. shares compounds with T cruzi growth-1. NIH/3T3 viability, CellTiter-Glo ATP luminescence, 90 h. cytotoxicity (signal decrease), % at 8.35 µM. 5,600 tested, 14% active. AID 651742;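 active means mean signal decrease across replicates above about 35% based on untreated-well scatter, with enough replicates individually passing, limit read from the data; inconclusive means no rule stated though some were filed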
3T3 cytotox 2: kills mouse NIH/3T3 fibroblasts; shares compounds with T cruzi growth-1; AID 651744; NIH/3T3 viability, CellTiter-Glo ATP luminescence, 90 h; inhibition, % at 24.9 µM; 5,600 tested, 56% active;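 active means mean loss of cell viability signal at or above a set limit, and enough replicates individually reaching it; inconclusive means meets only the mean limit or only the replicate share; inactive means meets neither condition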
A number is an active result; 0 = inactive; ? = inconclusive; - = not tested or not shown; + = active, no number; ! = a repeat was not active. Sampled rows, rich in hits. Any-hit rate of the full collection: about 5.8%.

SMILES	GASC1 inh	IDH1 mut inh	Pf Dd2 inh	T cruzi growth-1	T cruzi growth-2	T cruzi growth-3	NIH3T3 tox	3T3 cytotox 2
C[C@@H]1CCCCO[C@@H](CN(C)C(=O)NC2CCCCC2)[C@H](C)CN([C@@H](C)CO)C(=O)c2cc(NS(=O)(=O)c3ccc(Cl)cc3)ccc2O1	0	0	0	0	-	-	-	-
COc1cc(-c2oc3cc(O)cc(O)c3c(=O)c2OC2OC(CO)C(O)C(O)C2O)ccc1O (stereo not given)	-	0	-	-	-	-	-	-
COc1ccccc1-c1ccc([C@@H]2[C@@H](C#N)N(C(=O)NC(C)C)[C@@H]2CO)cc1	0	0	0	99	96	0	0	38
COc1ccc(S(=O)(=O)N(C)C[C@H]2OCCCC[C@@H](C)Oc3ccc(N(C)C)cc3C(=O)N([C@H](C)CO)C[C@H]2C)cc1	0	0	0	116.7	0	0	0	0
CNC[C@H]1OCCCC[C@H](C)Oc2ccc(NS(=O)(=O)c3ccc(C)cc3)cc2C(=O)N([C@@H](C)CO)C[C@@H]1C	0	0	0	102.2	0	0	0	0
COc1ccc(-c2ccc([C@@H]3[C@H](C#N)N(C(=O)c4cccnc4)[C@H]3CO)cc2)cc1	0	-	0	0	-	-	-	-
Cc1cc(C)c(S(=O)(=O)N(C)CC(=O)Nc2ccc(F)c(Cl)c2)c(C)c1	-	0	-	-	-	-	-	-
CC(=O)N1[C@@H]2c3ccc(/C=C/c4ccccc4)c(=O)n3C[C@H]1[C@H](CO)[C@H]2C(=O)N(C)C	0	-	-	+	0	0	0	0
C[C@H]1CN([C@@H](C)CO)S(=O)(=O)c2ccc(C#CCN(C)C)cc2O[C@@H]1CN(C)Cc1ccccc1	0	0	0	108	105	0	0	105
Cc1noc(C)c1NC(=O)N[C@H]1CC[C@@H](CC(=O)NCCCN(C)C)O[C@@H]1CO	0	0	0	?	0	0	0	0
COc1cc(C(=O)OC[C@@]2(O)CO[C@H](OC3C(CO)OC(OC(C)/C=C/C4(O)C(C)CC(O)CC4(C)C)C(O)C3O)[C@@H]2O)cc(OC)c1O (stereo not given in full)	-	0	-	-	-	-	-	-
C[C@@H]1CN([C@H](C)CO)C(=O)c2cc(NC(=O)Nc3ccc(F)cc3)ccc2O[C@H]1CN(C)Cc1ccc(-c2ccccc2)cc1	0	-	0	0	-	-	-	-
C[C@@H]1CCCCO[C@@H](CN(C)CC2CCCCC2)[C@H](C)CN([C@H](C)CO)C(=O)c2cc(NC(=O)Nc3ccc(F)cc3)ccc2O1	0	0	-90	105	95	112	0	102
CCc1c(O)nc(SCC(=O)Nc2ccc(C(C)=O)cc2)[nH]c1=O	-	0	-	-	-	-	-	-
Cc1ccc(-c2noc(CN(C(C)C)S(=O)(=O)c3ccccc3)n2)cc1	-	0	-	-	-	-	-	-
N#C[C@@H]1[C@@H](c2ccc(C#CC3CC3)cc2)[C@H](CO)N1C(=O)Cc1ccccn1	0	-	0	99	104	0	?	0
COCc1cn([C@H]2C[C@@H]3O[C@H](CO)CC[C@@H]3O[C@@H]2CCc2ccc(-c3ccc(OC)cc3)cc2)nn1	-	-	0	-	-	-	-	-
O=C(c1cccc(F)c1)N1CCCCN2[C@H](CO)[C@H](c3ccc(C#CC4(O)CCCC4)cc3)[C@@H]2C1	0	-	0	?	109	0	0	0
C[C@@H]1CCCCO[C@H](CN(C)S(=O)(=O)c2ccccc2)[C@H](C)CN([C@H](C)CO)C(=O)c2cc(NS(=O)(=O)c3ccccc3)ccc2O1	0	-	0	107.0	115.3	0	0	0
C[C@H](CO)N1C[C@H](C)[C@@H](CN(C)Cc2cccnc2)Oc2cc(C#CC3CCCC3)ccc2S1(=O)=O	0	-	0	96	102	109	0	105
CCCC#Cc1ccc([C@H]2[C@@H](CO)N3CCCCN(C(=O)c4ccc5c(c4)OCO5)C[C@H]23)cc1	0	-	0	117	104	0	51	103
